High-throughput results from PubChem BioAssay.
STEP inh – STEP phosphatase inhibitors, primary screen, biochemical, fluorescence intensity, uHTS. Tyrosine-protein phosphatase non-receptor type 5 (Homo sapiens), P54829. AID 588621, 2011. recombinant STEP, OMFP fluorogenic substrate. inhibition, % at 20 µM. hit rate 0.25% among 360,000;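 active = inhibition at 20 µM, scaled per plate between control wells, above about 37%, limit read from the data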;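 also: 0% = DMSO with enzyme and substrate and 100% = substrate only without enzyme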
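System: isolated STEP enzyme; schedule: 20 min enzyme reaction at room temperature, protected from light; medium: Bis-Tris buffer pH 6.0, 2.5 mM DTT, 0.005% Tween 20; signal: fluorescence, 480/540 nm; dosing: single compound dose of 20 µM, 1% DMSO final; also added: OMFP substrate, 25 µM final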
Rpn11 inh – Rpn11 (PSMD14) deubiquitinase inhibitors, primary screen, biochemical, fluorescence polarization, uHTS | 26S proteasome non-ATPase regulatory subunit 14 (Homo sapiens), O00487 | human 26S proteasome, Ub4-pepOG fluorescence polarization; 20S core pre-blocked with epoxomicin | inhibition, % at 20 µM | hit rate 0.59% among 360,000 | AID 588493, 2011;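 active = inhibition at 20 µM, scaled to each plate's controls, above about 33%, limit read from the data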
Target sequence (O00487 whole entry, looked up): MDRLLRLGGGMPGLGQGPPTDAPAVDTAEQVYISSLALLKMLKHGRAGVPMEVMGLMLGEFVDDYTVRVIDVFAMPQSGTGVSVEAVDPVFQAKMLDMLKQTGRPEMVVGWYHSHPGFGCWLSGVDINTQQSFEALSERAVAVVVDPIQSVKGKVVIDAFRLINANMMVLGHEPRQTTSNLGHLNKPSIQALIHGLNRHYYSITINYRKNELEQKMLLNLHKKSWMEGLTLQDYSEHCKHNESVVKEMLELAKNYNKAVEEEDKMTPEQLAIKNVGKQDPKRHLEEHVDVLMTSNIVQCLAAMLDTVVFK
LMPTP block – LMPTP phosphatase inhibitors, primary screen, biochemical, fluorescence intensity, uHTS | recombinant LMPTP-A, OMFP fluorogenic substrate | hit rate 0.22% among 360,000 | Low molecular weight phosphotyrosine protein phosphatase (Homo sapiens), P24666 | AID 651560, 2012 | inhibition, % at 20 µM;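 active = compounds that cut the enzyme signal by at least half of the control window in the single-dose screen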;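 also: plate controls were DMSO wells with enzyme plus substrate for no effect and substrate without enzyme for full effect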
Target sequence (P24666 whole entry, looked up): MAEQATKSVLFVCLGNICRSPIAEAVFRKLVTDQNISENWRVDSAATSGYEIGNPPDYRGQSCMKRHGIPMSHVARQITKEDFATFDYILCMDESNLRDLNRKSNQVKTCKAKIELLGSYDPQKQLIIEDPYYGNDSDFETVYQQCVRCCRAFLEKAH
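Test system: LMPTP-A, protein tyrosine phosphatase of low molecular weight; Input: 0.625 nM enzyme; Incubation: 50 min dark incubation at room temperature; Signal: endpoint fluorescence intensity from OMFP dephosphorylation; Read-out basis: % inhibition versus control wells.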
SUMO1 PPI mod – modulators of SUMO1 protein-protein interactions, primary screen, biochemical, uHTS; inhibition, % at 20 µM; SUMO1 binding to a labelled peptide, TR-FRET, 1 h; hit rate 0.33% among 360,000; Small ubiquitin-related modifier 1 (Homo sapiens), P63165; AID 602429, 2012; in the data active = inhibition above about 37%
Scp1 inh – Scp-1 phosphatase inhibitors, primary screen, biochemical, colorimetric, uHTS. AID 493091, 2011. inhibition, % at 20 µM. hit rate 0.88% among 340,000. Carboxy-terminal domain RNA polymerase II polypeptide A small phosphatase 1 (Homo …. Recombinant Scp1, phosphopeptide, malachite green phosphate absorbance;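 active = inhibition above about 50% at 20 µM, limit read from the data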;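 also: plate controls were DMSO wells with enzyme for no effect and wells lacking enzyme for full effect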
Target sequence (Q9GZU7 76-261 limits assumed): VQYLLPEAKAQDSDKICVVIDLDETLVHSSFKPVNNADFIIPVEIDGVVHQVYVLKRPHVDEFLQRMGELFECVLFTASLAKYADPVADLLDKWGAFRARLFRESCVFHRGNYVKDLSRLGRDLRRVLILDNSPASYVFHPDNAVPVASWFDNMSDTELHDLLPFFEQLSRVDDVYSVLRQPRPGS
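Material: truncated SCP-1 phosphatase (76-261aa) / Buffer or medium: 50 mM Tris acetate pH 5.5, 0.005% Tween-20, 10 mM MgCl2 / Compound dosing: one concentration, 20 µM, with 1.0% DMSO / Incubation: 45 min room-temperature reaction, 5 min colour, 30 min stabiliser / Detection: colorimetric free-phosphate detection, absorbance 630 nm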
DNMT1 block – human DNMT1 methyltransferase inhibitors, primary screen, biochemical, molecular beacon, fluorescence, HinP1I cleavage, uHTS. DNA (cytosine-5)-methyltransferase 1 (Homo sapiens), P26358. inhibition (reported as % activation of signal), % at 10 µM. hit rate 0.83% among 360,000; in the data active = inhibition above about 50%
Scp1 confirm – Scp-1 phosphatase inhibitors, retest, confirmation, biochemical, colorimetric, single concentration | shares compounds with Scp1 inh | recombinant SCP-1 catalytic domain, phosphate release, malachite green absorbance | inhibition, % at 20 µM | hit rate 61% among 2,500;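 also: plate controls were DMSO with enzyme for no effect and buffer wells lacking enzyme for full effect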
MG interference – colorimetric readout interference by compounds, confirmation, artefact control for Scp-1 inhibitor project, biochemical, single concentration; shares compounds with Scp1 inh; Colorimetric interference counterscreen, malachite green absorbance 630 nm; 2,500 tested, under 10 active; apparent inhibition (interference), % at 20 µM; AID 540313, 2011;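 also: compounds added after enzyme reaction finished so only phosphate colour detection is probed; plate controls were DMSO wells with completed Scp-1 reaction for no effect and substrate wells lacking enzyme for full effect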
Scp1 DSF – Scp-1 binding by thermal shift, confirmation, orthogonal assay for Scp-1 inhibitor project, biophysical, differential scanning fluorimetry. shares compounds with Scp1 inh. Recombinant SCP1, Sypro Orange thermal shift Tm. thermal shift relative to vanadate control, % at 40 µM. hit rate 25% among 1,500. AID 540329, 2011;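 active = substances whose mean melting-temperature shift, as a percentage of the reference inhibitor's shift, reaches about 5.3%, limit read from the data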;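 also: 0% = Tm of DMSO wells and 100% = Tm with sodium orthovanadate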
* hit, by the source's call; nt = no result shown. Shown are actives, neighbours in structure and some others; about 2.3% of the full set was active somewhere.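 The calls were made as follows, unless noted: active = inhibition of at least 30% at 20 µM; inactive = the rest.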

SMILES | STEP inh | Rpn11 inh | LMPTP block | SUMO1 PPI mod | Scp1 inh | DNMT1 block | Scp1 confirm | MG interference | others
COc1ccc(CN2CCNC(=O)C2CC(=O)N(C)Cc2nonc2C)c(F)c1 (stereo unspecified) | 1 | 3 | -1 | 7 | -5 | -3 | nt | nt
O=C(O)c1cc(N2C(=O)C=CC2=O)cc(N2C(=O)C=CC2=O)c1 | 27 | -13 | 3 | 50* | 82* | 82* | 50* | -7 | Scp1 DSF=-4
CC[N+](CC)(CC)CC(=O)Nc1ccc(SC(F)F)cc1 | -3 | 0 | -1 | -2 | 60* | -1 | -10 | -1
O=C(CSc1nc2sc3c(c2c(=O)n1-c1ccccc1)CCCC3)N/N=C/c1ccc(C(=O)O)cc1 | 2 | 6 | 1 | -4 | 51* | -3 | 38* | -13 | Scp1 DSF=-13
COc1ccc(S(=O)(=O)NCCSC(C)(C)C)c(Cl)c1Cl | -2 | -16 | 1 | 3 | 60* | -24 | 34* | -16 | Scp1 DSF=-20
CC(CN1C(C)CCCC1C)OC(=O)c1ccc(Cl)cc1Cl (stereo unspecified) | 3 | -6 | -1 | 2 | -2 | 2 | nt | nt
COCC(C)n1c(-c2ccc3c(c2)NC(=O)CO3)csc1=Nc1ccc(OC(F)F)cc1 (stereo unspecified) | 0 | 1 | 4 | 4 | -7 | -11 | nt | nt
O=C1CNC(=O)/C1=C\N1CCN(C(c2ccccc2)c2ccccc2)CC1 | 2 | -2 | -3 | 0 | 55* | -6 | -16 | -9
COc1cc(CC2COC(c3ccc(O)c(OC)c3)C2COC(C)=O)ccc1O (stereo unspecified) | -4 | 12 | 13 | 18 | 85* | 63* | 61* | -13 | Scp1 DSF=5
Cc1nnc(NC(=O)COc2ccc3c(C)cc(=O)oc3c2)s1 | 3 | 0 | 1 | 32 | 71* | 9 | 65* | -8 | Scp1 DSF=2
C[N+](C)(C)CCCN(Cc1ccc2c(c1)OCO2)C(=O)NC1CCCCC1 | -4 | -41 | -5 | 2 | 91* | 0 | 79* | -19 | Scp1 DSF=-27
COC(=O)c1ccc(Nc2c([N+](=O)[O-])ccc3nonc23)cc1 | -1 | 3 | 0 | -32 | -9 | -1 | nt | nt
Cn1c(SCC(=O)Nc2ncc(C(F)(F)F)cc2Cl)nnc1-c1ccc(Cl)cc1 | 0 | 1 | -3 | 1 | 62* | 0 | 19 | 2
CC1(C)OC(=O)C(=Cc2ccc(-c3ccc(Cl)c(C(=O)O)c3)o2)C(=O)O1 | 8 | -13 | 1 | 18 | 57* | 52* | 57* | -9 | Scp1 DSF=-10
COc1ccc2oc(=O)cc(-c3cc4cccc(OC)c4o3)c2c1 | 1 | 2 | 0 | 1 | -5 | 1 | nt | nt
CCCSc1nc(=O)n2cccc(C)c2n1 | -3 | -4 | -1 | 1 | -4 | 7 | nt | nt
CCn1c(C)cc(/C=C2/SC(=S)NC2=O)c1C | 3 | 15 | -1 | -2 | 2 | 1 | nt | nt
COc1ccc(/C=C2\Oc3cc(OCC(N)=O)ccc3C2=O)cc1OC | 2 | 8 | 0 | -30 | -4 | -8 | nt | nt
CCCn1c(C)nc2c(c1=O)c1nc3ccccc3nc1n2CCC1=CCCCC1 | 3 | 8 | 1 | -11 | 3 | -1 | nt | nt
O=c1cc(-c2ccncc2)oc2c1ccc1ccccc12 | 3 | -11 | -2 | -11 | -5 | 15 | nt | nt
O=C(CSc1nc(-c2ccc(F)cc2)cs1)NC(=O)NCc1ccco1 | 6 | -12 | 7 | 2 | 74* | 40 | 39* | -12 | Scp1 DSF=-12
Cc1cccc(C)c1-n1nnnc1C(c1cccc2ccccc12)N1CCN(C/C=C/c2ccccc2)CC1 (stereo unspecified) | 6 | 2 | 10 | -2 | nt | 0 | nt | nt
O=[N+]([O-])c1cccc(-c2csc(N/N=C/c3cccc(O)c3)n2)c1 | 6 | -4 | 5 | -8 | 72* | 36 | 51* | -13 | Scp1 DSF=19*
O=C(N/N=C/c1ccccn1)c1cccc([N+](=O)[O-])c1 | -1 | 8 | -1 | -17 | -1 | 0 | nt | nt
Cc1ccc(S(=O)(=O)N2CCOCC2)cc1C(=O)N(Cc1nnc(-c2ccccc2Cl)o1)C1CC1 | -1 | 2 | -1 | 1 | -14 | 0 | nt | nt
SMILES | STEP inh | Rpn11 inh | LMPTP block | SUMO1 PPI mod | Scp1 inh | DNMT1 block | Scp1 confirm | MG interference | others
O=C(c1cc2nc(-c3ccc(F)cc3)cc(C(F)(F)F)n2n1)N1CCOCC1 | -2 | 4 | -3 | -3 | 53* | -1 | -14 | -9
O=S1(=O)N=C(N2CCc3ccccc3C2)c2ccccc21 | 0 | 0 | 0 | 4 | 76* | -4 | -16 | -17
CC(C)c1ccccc1NC(=O)COC(=O)COc1ccccc1[N+](=O)[O-] | 4 | 5 | 0 | 3 | -5 | -1 | nt | nt
COc1cc(-c2ccc3oc(-c4ccsc4)cc(=O)c3c2)cc(OC)c1OC | 3 | 18 | 5 | 8 | -12 | -9 | nt | nt
COC(=O)[C@H]1C[C@H](O)CN1S(=O)(=O)c1ccc(Br)cc1F | -3 | -7 | -1 | 3 | 53* | 7 | -15 | -16
CC(C(=O)NCCN1C(=O)S/C(=C\c2cccnc2)C1=O)N1C(=O)c2ccccc2C1=O (stereo unspecified) | -1 | 2 | -1 | -26 | 12 | -2 | nt | nt
O=C(c1cc(S(=O)(=O)N2CCOCC2)ccc1F)N(Cc1nnc(-c2ccccc2Cl)o1)C1CC1 | 2 | 0 | -1 | 0 | 55* | 2 | -14 | -16
